The structures appear in SMILES notation.

Data set [1] can be described thus: Stability in mouse plasma assessed as compound remaining measured after 30 mins. The class given is ADME, cell-free. The settings on record: read-out: Stability.
A short description of data set [2]: Cmax in Balb/c mouse at 50 mg/kg, ip by LC-MS/MS analysis. It counts as ADME, organism-based. Also on record: route intraperitoneal, dose 50 mg/kg. As to conditions: in vivo. A digest of the protocol:
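Male BALB/c mice received a single intraperitoneal dose from a 50 mg/mL solution in 5% DMSO, 30% PEG400, 1% Tween80 and 64% saline. Blood was collected at several time points and the compound quantified by triple-quadrupole LC-MS/MS.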

Data set [3] has as its system MV4-11. In words: Induction of apoptosis in human MV4-11 cells assessed as late apoptotic cells at 2 uM incubated for 15 mins by Annexin-V/FITC staining based FACS analysis (reference value: 4.17%). It counts as functional. The settings on record: 0.25 h. A digest of the protocol:
(§1)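 MV4-11 cells were dosed, then washed twice in cold PBS and resuspended in binding buffer at 1×10^6 cells/mL. Cells were stained with FITC-annexin V and propidium iodide for 15 min in the dark, diluted with binding buffer and analysed by flow cytometry within 1 h. Quadrants: LL viable, LR early apoptotic, UR late apoptotic. Duplicate experiments averaged; DMSO control.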

A short description of data set [4]: Kinetic solubility in pH 7.4 PBS buffer assessed as saturation concentration by HPLC analysis. The class given is physicochemical.
Data set [5] relates to MV4-11. In words: Induction of apoptosis in human MV4-11 cells assessed as early apoptotic cells at 4 uM incubated for 15 mins by Annexin-V/FITC staining based FACS analysis (reference value: 0.70%). It counts as functional. As to conditions: 0.25 h. The method, boiled down: as §1
(Flow cytometry measures light scatter and fluorescence of single cells or particles in a stream.)

For data set [6], the target named is T1, Protein deacetylase HDAC6 (Homo sapiens, UniProt Q9UBN7).
T1 sequence (Q9UBN7 whole entry): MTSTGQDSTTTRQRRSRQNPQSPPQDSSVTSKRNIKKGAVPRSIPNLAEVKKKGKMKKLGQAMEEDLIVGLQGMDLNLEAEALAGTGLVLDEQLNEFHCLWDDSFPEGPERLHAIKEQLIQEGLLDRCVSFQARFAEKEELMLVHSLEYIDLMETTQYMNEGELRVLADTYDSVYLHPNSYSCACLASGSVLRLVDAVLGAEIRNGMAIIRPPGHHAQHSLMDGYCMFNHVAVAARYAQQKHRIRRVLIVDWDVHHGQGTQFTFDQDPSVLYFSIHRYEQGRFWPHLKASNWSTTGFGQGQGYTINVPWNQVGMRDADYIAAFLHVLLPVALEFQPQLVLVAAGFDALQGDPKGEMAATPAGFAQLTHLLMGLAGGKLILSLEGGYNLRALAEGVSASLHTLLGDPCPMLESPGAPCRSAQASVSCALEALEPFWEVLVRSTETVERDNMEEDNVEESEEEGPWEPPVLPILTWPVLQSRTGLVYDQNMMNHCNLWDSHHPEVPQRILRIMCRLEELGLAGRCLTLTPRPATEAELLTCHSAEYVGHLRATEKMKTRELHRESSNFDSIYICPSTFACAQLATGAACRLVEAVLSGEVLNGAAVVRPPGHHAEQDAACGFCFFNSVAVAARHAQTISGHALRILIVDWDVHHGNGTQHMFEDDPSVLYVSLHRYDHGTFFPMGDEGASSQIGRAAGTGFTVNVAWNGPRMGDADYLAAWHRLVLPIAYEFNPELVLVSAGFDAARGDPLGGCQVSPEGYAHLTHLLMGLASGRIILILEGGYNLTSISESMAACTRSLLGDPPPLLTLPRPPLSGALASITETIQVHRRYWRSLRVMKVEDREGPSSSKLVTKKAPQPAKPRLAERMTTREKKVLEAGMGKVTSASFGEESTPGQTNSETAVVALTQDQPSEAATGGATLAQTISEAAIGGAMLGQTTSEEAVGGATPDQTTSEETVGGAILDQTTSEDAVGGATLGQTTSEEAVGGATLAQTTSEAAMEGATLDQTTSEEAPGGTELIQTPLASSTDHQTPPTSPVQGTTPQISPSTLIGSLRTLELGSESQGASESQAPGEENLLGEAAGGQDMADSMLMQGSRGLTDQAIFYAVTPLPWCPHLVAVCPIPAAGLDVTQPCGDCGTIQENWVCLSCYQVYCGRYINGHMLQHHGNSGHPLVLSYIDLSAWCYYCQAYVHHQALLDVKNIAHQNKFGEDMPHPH
In words: Inhibition of full length human HDAC6 preincubated for 3 hrs.

The subject of the next data set is Ramos. In words: Anti-proliferative activity against human Ramos cells assessed as cell viability measured after 72 hrs by Cell-Titer assay. It counts as functional, cell-based. A digest of the protocol:
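Cells were plated in 96-well plates and received compound or vehicle (0.5% DMSO) 24 h later. CellTiter-Blue was added at 72 h and fluorescence read at 560/590 nm. IC50 derived by non-linear regression.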

For the next data set, the target named is Histone deacetylase 2 (Homo sapiens, UniProt Q92769). In words: Inhibition of full length human HDAC2 using FAM-labeled acetylated peptide as substrate by electrophoretic mobility shift assay. A digest of the protocol: (§2)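 Full-length human HDAC isoform enzymatic assay by electrophoretic mobility shift, using a FAM-labelled acetylated peptide substrate. […] Values are the mean of duplicate experiments with 95% confidence intervals.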
In general terms: A gel shift assay detects complexes by their altered migration in electrophoresis.

For data set [7], the target named is Polyamine deacetylase HDAC10 (Homo sapiens, UniProt Q969S8). The data set can be described thus: Inhibition of full length human HDAC10 using FAM-labeled acetylated peptide as substrate by electrophoretic mobility shift assay. A digest of the protocol: as §2
Data set [8] relates to MV4-11. The data set can be described thus: Induction of apoptosis in human MV4-11 cells assessed as early apoptotic cells at 1 uM incubated for 15 mins by Annexin-V/FITC staining based FACS analysis (reference value: 0.70%). The class given is functional. As to conditions: 0.25 h. A digest of the protocol:
as §1

For data set [9], the system named is MV4-11. The data set can be described thus: Induction of apoptosis in human MV4-11 cells assessed as viable cells at 4 uM incubated for 15 mins by Annexin-V/FITC staining based FACS analysis (reference value: 35.53%). The class given is functional. As to conditions: MV4-11, 0.25 h, read-out: Activity. The method, boiled down: as §1
The subject of data set [10] is MV4-11. In words: Induction of apoptosis in human MV4-11 cells assessed as late apoptotic cells at 1 uM incubated for 15 mins by Annexin-V/FITC staining based FACS analysis (reference value: 4.17%). The settings on record: 0.25 h. The class given is functional. The method, boiled down: as §1
Data set [11] deals with MV4-11. In words: Induction of apoptosis in human MV4-11 cells assessed as late apoptotic cells at 1 uM incubated for 15 mins by Annexin-V/FITC staining based FACS analysis (reference value: 4.36%). It counts as functional. The settings on record: 0.25 h. A digest of the protocol:
as §1

Data set [12] has as its system MV4-11. The data set can be described thus: Induction of apoptosis in human MV4-11 cells assessed as late apoptotic cells at 0.50 uM incubated for 15 mins by Annexin-V/FITC staining based FACS analysis (reference value: 4.36%). The settings on record: dose 0.5 µM, 0.25 h. The class given is functional. A digest of the protocol: as §1
For data set [13], the system named is MV4-11. The data set can be described thus: Induction of apoptosis in human MV4-11 cells assessed as viable cells at 0.25 uM incubated for 15 mins by Annexin-V/FITC staining based FACS analysis (reference value: 84.58%). The class given is functional. The settings on record: MV4-11, 0.25 h, read-out: Activity. The method, boiled down: as §1
Data set [14] concerns MV4-11. In words: Induction of apoptosis in human MV4-11 cells assessed as viable cells at 0.50 uM incubated for 15 mins by Annexin-V/FITC staining based FACS analysis (reference value: 84.58%). The class given is functional. The settings on record: MV4-11, 0.25 h, read-out: Activity. The method, boiled down:
as §1

In data set [15] the test system is MV4-11. In words: Induction of apoptosis in human MV4-11 cells assessed as early apoptotic cells at 2 uM incubated for 15 mins by Annexin-V/FITC staining based FACS analysis (reference value: 7.28%). The class given is functional. As to conditions: 0.25 h. A digest of the protocol:
as §1

In data set [16] the test system is MV4-11. The data set can be described thus: Induction of apoptosis in human MV4-11 cells assessed as late apoptotic cells at 4 uM incubated for 15 mins by Annexin-V/FITC staining based FACS analysis (reference value: 4.36%). It counts as functional. The settings on record: 0.25 h. A digest of the protocol: as §1

Sequence of Polyamine deacetylase HDAC10 (Q969S8 whole entry): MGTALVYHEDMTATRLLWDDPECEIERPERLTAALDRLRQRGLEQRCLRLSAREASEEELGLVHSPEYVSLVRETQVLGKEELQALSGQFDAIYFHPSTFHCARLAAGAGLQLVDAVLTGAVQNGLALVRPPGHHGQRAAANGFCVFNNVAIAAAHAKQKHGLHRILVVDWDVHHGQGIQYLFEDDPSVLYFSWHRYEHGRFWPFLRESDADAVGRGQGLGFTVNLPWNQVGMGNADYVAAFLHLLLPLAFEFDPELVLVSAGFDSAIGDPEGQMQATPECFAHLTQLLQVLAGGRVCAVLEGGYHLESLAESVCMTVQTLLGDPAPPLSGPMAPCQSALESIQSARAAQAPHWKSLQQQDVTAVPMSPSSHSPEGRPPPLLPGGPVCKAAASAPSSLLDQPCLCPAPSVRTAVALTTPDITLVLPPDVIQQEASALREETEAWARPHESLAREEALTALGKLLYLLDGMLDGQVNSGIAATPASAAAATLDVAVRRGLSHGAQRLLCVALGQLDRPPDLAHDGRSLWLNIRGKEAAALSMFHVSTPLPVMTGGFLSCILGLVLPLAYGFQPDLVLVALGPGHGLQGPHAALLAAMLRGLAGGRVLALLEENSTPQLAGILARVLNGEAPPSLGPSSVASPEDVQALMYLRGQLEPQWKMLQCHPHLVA
Sequence of Histone deacetylase 2 (Q92769 whole entry, canonical isoform): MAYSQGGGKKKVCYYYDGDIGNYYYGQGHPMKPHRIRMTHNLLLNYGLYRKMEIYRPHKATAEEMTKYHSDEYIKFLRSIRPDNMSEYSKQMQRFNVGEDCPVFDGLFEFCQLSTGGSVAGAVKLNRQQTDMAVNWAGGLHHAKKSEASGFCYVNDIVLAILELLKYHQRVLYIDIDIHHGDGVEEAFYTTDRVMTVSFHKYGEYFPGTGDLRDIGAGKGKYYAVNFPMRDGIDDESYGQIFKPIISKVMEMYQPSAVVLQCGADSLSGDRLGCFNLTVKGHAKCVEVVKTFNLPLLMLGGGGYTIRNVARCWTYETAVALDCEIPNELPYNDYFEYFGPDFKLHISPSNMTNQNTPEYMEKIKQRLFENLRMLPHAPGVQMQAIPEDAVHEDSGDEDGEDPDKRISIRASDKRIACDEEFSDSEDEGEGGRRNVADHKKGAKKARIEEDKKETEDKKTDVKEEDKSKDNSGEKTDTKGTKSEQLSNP

As to `O=C(NO)c1ccc(CN(Cc2cccnc2)S(=O)(=O)c2cc(F)c(F)c(F)c2F)cc1`, the remaining at 0.5 h in data set [1] is 79.8%. Also, the Cmax – broadly, the maximum level reached in the sampled fluid or tissue – in [2] was found to be 95.1 ng/mL. The Activity with MV4-11 [3] is recorded as 15.44%; with MV4-11 [5], 2.55%; in the data set on MV4-11 [8], 1.84%; with MV4-11 [10], 6.87%. For the same compound, in data set [4], the Kinetic_solubility was found to be 161.5 µM. Moreover, the IC50 (in general, the concentration that inhibits the measured activity by half) in [6] was 2 nM; in the data set on Ramos it was 300 nM; on Histone deacetylase 2, 4970 nM; in data set [7] it was 572 nM. For the same compound, the viability at 4 µM in the data set on MV4-11 [9] was determined as 7.96%.

Consider `O=C(CCCCCCNC(=O)c1cnc(N(c2ccccc2)c2ccccc2Cl)nc1)NO` [CITARINOSTAT], for which the Activity is given as 9.54% in the data set on MV4-11 [11], 5.77% in the data set with MV4-11 [12], 27.95% with MV4-11 [15] and 15.54% in the data set with MV4-11 [16]. For the same compound, the viability at 0.25 µM in the data set on MV4-11 [13] was 84.3%. For the same compound, in the data set with MV4-11 [14], the viability at 0.5 µM worked out at 81.4%.

The record behind these values is ChEMBL document CHEMBL5042469, “Unique Molecular Interaction with the Histone Deacetylase 6 Catalytic Tunnel: Crystallographic and Biological Characterization of a Model Chemotype” (J Med Chem, 2021).
